# Assay results gathered from unrelated publications.
# Each line is one published result; the experiments were not run side by side.
# Read-out: cell growth or viability
SMILES,cell line,assay,setting,quantity,result
COc1cccc2c1C(=O)c1c(O)c3c(c(O)c1C2=O)C[C@@](O)(C(=O)CO)C[C@@H]3O[C@H]1C[C@H](N)[C@H](O)[C@H](C)O1,U-937,,96 h,IC50,22.2 nM
Cc1n[nH]c2ccc3nc(-c4ccc(C(=O)NCCN(C)C)cc4)c4c(c3c12)CCCCC4,ML-2,,72 h,GI50,1070 nM
CCCCCCCCCCCCCCCCCCOc1ccc(CC(=O)OCC[N+]2(C)CCCC2)cc1,NCI-H226,SRB,10 µM,inhibition,7.36%
C=C(NC(=O)C(=C)NC(=O)c1csc(C2=N[C@@H]3c4csc(n4)[C@H]4NC(=O)c5csc(n5)[C@H]([C@](C)(O)[C@@H](C)O)NC(=O)[C@H]5CSC(=N5)/C(=C/C)NC(=O)[C@H]([C@@H](C)O)NC(=O)c5csc(n5)[C@]3(CC2)NC(=O)[C@H](C)NC(=O)C(=C)NC(=O)[C@H](C)NC(=O)[C@H]([C@@H](C)CC)N[C@@H]2C=Cc3c([C@H](C)O)cc(nc3[C@H]2O)C(=O)O[C@@H]4C)n1)C(N)=O,Calu-1,,,EC50,3200 nM
CCCCCCCCCCCCCCCCCCOc1ccccc1CC(=O)OCC[N+]1(C)CCCC1,NCI-H226,SRB,10 µM,inhibition,86.6%
O=C(NO)c1ccc(Cn2cnc3c(Nc4ccc(Cl)cc4)ncnc32)cc1,U-937,MTT,72 h,IC50,7910 nM
CCc1nc(C(N)=O)c(Nc2ccc(N3CCC(N4CCN(C)CC4)CC3)c(OC)c2)nc1NC1CCOCC1,ML-2,,72 h,GI50,902 nM
CCCCCCCCCCCCCCCCCCOc1cccc(CC(=O)OCC[N+]2(C)CCOCC2)c1,NCI-H226,SRB,10 µM,inhibition,6.29%
Nc1ccccc1NC(=O)c1ccc(Cn2cnc3c(Nc4ccc(Cl)cc4)ncnc32)cc1,U-937,MTT,72 h,IC50,920 nM
CN(C)CCNC(=O)c1ccc(-c2nc3ccc4[nH]ncc4c3c3c2CCCCC3)cc1,U-937,,72 h,GI50,1480 nM
CCCCCCCCCCCCCCCCCCOc1cccc(CC(=O)OCC[N+]2(C)CCCC2)c1,NCI-H226,SRB,10 µM,inhibition,14.6%
C=C[C@]1(C)C=C2CC[C@H]3C(C)(C)CCC[C@]3(C)[C@H]2CC1,HuCC-A1,MTT,75 h,IC50,108000 nM
CC(C)(C)c1cnc(CSc2cnc(NC(=O)C3CCN(C(=O)CCCCCCCN4Cc5cc6c(cc5C4)C(=O)N(C4CCC(=O)NC4=O)C6=O)CC3)s2)o1 (stereo not shown),NCI-H226,MTT,,IC50,57 nM
COc1cccc2c1C(=O)c1c(O)c3c(c(O)c1C2=O)C[C@@](O)(C(=O)CO)C[C@@H]3O[C@H]1C[C@H](N)[C@H](O)[C@H](C)O1,HuCC-A1,MTT,,IC50,861 nM
O=C(NO)c1ccc(Cn2cnc3c(Nc4ccc(F)c(Cl)c4)ncnc32)cc1,U-937,MTT,72 h,IC50,2940 nM
CCCCCCCCCCCCCCCCCCOc1ccccc1CC(=O)OCCC[N+](C)(C)C,NCI-H226,SRB,10 µM,inhibition,22%
Cc1n[nH]c2ccc3nc(-c4ccc(C(=O)NCCN(C)C)cc4)c4c(c3c12)CCCC4,ML-2,,72 h,GI50,429 nM
CCCCCCCCCCCCCCCCCCOc1ccccc1CC(=O)OCC[N+](C)(C)C,NCI-H226,SRB,10 µM,inhibition,71.3%
CN1CCC(NC2CCc3[nH]c4c(C(N)=O)ccc(-c5ccccc5Cl)c4c3C2)CC1 (stereo not shown),U-937,,96 h,IC50,7.6 nM
CC(C)(C)c1cc(NC(=O)Nc2ccc(-c3cn4c(n3)sc3cc(OCCN5CCOCC5)ccc34)cc2)no1,ML-2,,72 h,GI50,> 10000 nM
CCCCCCCCCCCCCCCCCCOc1cccc(CC(=O)OCC[N+](C)(C)C)c1,NCI-H226,SRB,10 µM,inhibition,5.79%
CN(C)CCNC(=O)c1ccc(-c2nc3ccc4[nH]ncc4c3c3c2CCCC3)cc1,U-937,,72 h,GI50,658 nM
Cc1nc(Nc2ncc(C(=O)Nc3c(C)cccc3Cl)s2)cc(N2CC[C@H](O)C2)n1,SU-DHL-8,ATP luminescence,"10 µM, 72 h",inhibition,8%
Cc1n[nH]c2ccc3nc(-c4ccc(C(=O)NCCN(C)C)cc4F)c4c(c3c12)CCCC4,ML-2,,72 h,GI50,95 nM
CN1C(=O)C(=O)c2cc3c(c4c2c1cc1ccccc14)OCO3,HuCC-A1,MTT,75 h,IC50,44400 nM
CCCCCCCCCCCCCCCCCCOc1ccc(CC(=O)OCCC[N+](C)(C)C)cc1,NCI-H226,SRB,10 µM,inhibition,22.1%
Nc1ccccc1NC(=O)c1ccc(Cn2cnc3c(Nc4ccc(Br)cc4F)ncnc32)cc1,U-937,MTT,72 h,IC50,1370 nM
CN(C)CCNC(=O)c1ccc(-c2nc3ccc4[nH]ncc4c3c3c2CCCC3)c(F)c1,U-937,,72 h,GI50,2150 nM
